Here are results for four molecules from ChEMBL document CHEMBL2440049, “A structurally simplified analogue of geldanamycin exhibits neuroprotective activity” (ACS Med Chem Lett, 2013).

The species named for series [1] is Homo sapiens. In words: Cytoprotective activity in DEM-stimulated human Friedreich's ataxia lymphocytes assessed as cells with intact mitochondrial membrane potential at 5 uM preincubated for 16 hrs prior to DEM-stimulation measured after 140 mins by TMRM dye-based flow cytometric analysis (reference value: 92%). In kind it is functional. In general terms: A flow cytometer gives signals particle by particle.

The species named for series [2] is Homo sapiens. Nature of the series: Antioxidant activity in human Friedreich's ataxia lymphocytes assessed as suppression of DEM-induced ROS production preincubated for 16 hrs prior to DEM-stimulation measured after 80 mins by flow cytometric analysis. In kind it is functional. In outline:
(§1)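 FRDA lymphocytes pretreated 16 h with compound (5 and 10 μM), then 5 mM diethyl maleate for 80 min to deplete glutathione. Cells washed, resuspended in PBS with 20 mM glucose, loaded with 10 μM DCFH-DA for 20 min. DCF fluorescence read by flow cytometry, 488 nm excitation, 530 ± 15 nm emission, 10,000 events. Expressed as % ROS scavenging; mean ± SEM, n = 3.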

The species entered for series [3] is Homo sapiens. In words: Cytoprotective activity in human Friedreich's ataxia lymphocytes assessed as reduction in DEM-induced oxidative stress preincubated for 16 hrs prior to DEM-stimulation measured after 6 hrs by trypan blue exclusion assay. The series is classed as functional. In outline: (§2)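 FRDA lymphocytes treated with compound at 0.1–5 μM, then oxidatively stressed with diethyl maleate to deplete glutathione. Viability set to 100% for untreated cells. Mean ± SEM of three independent experiments run in duplicate.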

The species named for series [4] is Homo sapiens. Nature of the series: Antioxidant activity in human Friedreich's ataxia lymphocytes assessed as suppression of DEM-induced lipid peroxidation after overnight incubation by flow cytometric analysis. The series is classed as functional. In outline:
(§3)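 FRDA lymphocytes treated with compound at 1, 5 or 10 μM, then stressed with DEM. Lipid peroxidation probed with C11-BODIPY581/591; oxidized green fluorescence, median intensity, measured by flow cytometry and compared with untreated control. Results given as % scavenging activity; mean ± SEM, n = 3.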

A short description of series [5]: Cytoprotective activity in human Friedreich's ataxia lymphocytes assessed as reduction in DEM-induced oxidative stress at 0.5 uM preincubated for 16 hrs prior to DEM-stimulation measured after 6 hrs by trypan blue exclusion assay relative to untreated control. The series is classed as functional. On the set-up: scale not given: the % may be the effect or the level left. In outline:
as §2

The species entered for series [6] is Homo sapiens. Nature of the series: Antioxidant activity in human Friedreich's ataxia lymphocytes assessed as suppression of DEM-induced lipid peroxidation at 5 uM after overnight incubation by flow cytometric analysis relative to untreated control. The series is classed as functional. In outline:
as §3

Series [7] can be described thus: Cytoprotective activity in human Friedreich's ataxia lymphocytes assessed as reduction in DEM-induced oxidative stress at 0.1 uM preincubated for 16 hrs prior to DEM-stimulation measured after 6 hrs by trypan blue exclusion assay relative to untreated control. The series is classed as functional. Set-up: scale not given: the % may be the effect or the level left. The gist of the method:
as §2

Series [8] can be described thus: Cytotoxicity against DEM-stimulated human Friedreich's ataxia lymphocytes assessed as effect on intracellular glutathione concentration at 1 to 10 uM. The series is classed as cell-based.
Series [9] concerns the target Heat shock protein HSP 90-beta (Homo sapiens) (UniProt P08238). Nature of the series: Inhibition of HSP90 in human BT474 cells expressing HER2 assessed as increase in HSP90 protein level at 0.5 to 5 uM after 24 hrs by chemiluminescence assay. In kind it is cell-based. Particulars: BT-474.
The nature of series [10]: Cytotoxicity against human Friedreich's ataxia lymphocytes at 5 to 20 uM after 48 hrs by WST-1 assay. For orientation: Tetrazolium dyes change colour on reduction, which living cells bring about.
Series [11] is filed under the species Homo sapiens. In words: Cytoprotective activity in BSO-stimulated human Friedreich's ataxia fibroblasts assessed as preservation of mitochondrial membrane potential at 5 uM after 12 hrs by JC-1 dye-based Zeiss fluorescent microscopic analysis.
Series [12] is described as follows: Cytoprotective activity in human Friedreich's ataxia lymphocytes assessed as reduction in DEM-induced oxidative stress at 2.5 uM preincubated for 16 hrs prior to DEM-stimulation measured after 6 hrs by trypan blue exclusion assay relative to untreated control. The series is classed as functional. Set-up: scale not given: the % may be the effect or the level left. The gist of the method: as §2

In series [13] the test system is BT-474. In words: Cytotoxicity against human BT474 cells at 5 to 20 uM after 48 hrs by WST-1 assay. Particulars: bt-474, 48 h. The series is classed as cell-based.
For series [14], the species on record is Homo sapiens. In words: Antioxidant activity in human Friedreich's ataxia lymphocytes assessed as suppression of DEM-induced lipid peroxidation at 10 uM after overnight incubation by flow cytometric analysis relative to untreated control. In kind it is functional. The gist of the method:
as §3

The species named for series [15] is Homo sapiens. In words: Antioxidant activity in human Friedreich's ataxia lymphocytes assessed as suppression of DEM-induced lipid peroxidation at 1 uM after overnight incubation by flow cytometric analysis relative to untreated control. The series is classed as functional. The gist of the method: as §3
In series [16] the target is Amyloid-beta precursor protein (Homo sapiens) (UniProt P05067). In words: Neuroprotective activity in differentiated human SH-SY5Y cells assessed as decrease in amyloid beta (1 to 42)-induced neurotoxicity incubated overnight prior to amyloid beta (1 to 42)-stimulation measured after 48 hrs by WST-1 assay. The series is classed as functional, cell-based.
Sequence of Amyloid-beta precursor protein (Homo sapiens) (P05067 whole entry): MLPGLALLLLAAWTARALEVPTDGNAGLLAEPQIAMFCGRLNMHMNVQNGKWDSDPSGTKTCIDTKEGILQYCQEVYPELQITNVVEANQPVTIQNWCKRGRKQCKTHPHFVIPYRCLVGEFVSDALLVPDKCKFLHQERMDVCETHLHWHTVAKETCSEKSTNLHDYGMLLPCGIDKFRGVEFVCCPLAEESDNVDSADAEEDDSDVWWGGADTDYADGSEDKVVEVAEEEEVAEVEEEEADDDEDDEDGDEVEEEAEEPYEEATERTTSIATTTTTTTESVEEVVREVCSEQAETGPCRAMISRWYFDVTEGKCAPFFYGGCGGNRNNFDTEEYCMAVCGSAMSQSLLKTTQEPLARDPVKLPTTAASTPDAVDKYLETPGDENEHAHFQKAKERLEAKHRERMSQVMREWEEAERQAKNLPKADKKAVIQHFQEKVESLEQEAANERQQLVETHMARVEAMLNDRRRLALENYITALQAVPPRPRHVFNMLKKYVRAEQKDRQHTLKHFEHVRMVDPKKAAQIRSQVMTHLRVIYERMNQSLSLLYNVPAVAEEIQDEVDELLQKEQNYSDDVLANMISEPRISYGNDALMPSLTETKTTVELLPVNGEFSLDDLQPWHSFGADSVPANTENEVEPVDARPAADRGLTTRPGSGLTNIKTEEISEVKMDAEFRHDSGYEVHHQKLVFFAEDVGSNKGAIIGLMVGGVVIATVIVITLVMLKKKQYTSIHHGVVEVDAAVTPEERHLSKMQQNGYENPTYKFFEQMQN
The target of series [17] is Heat shock protein HSP 90-beta (Homo sapiens) (UniProt P08238). Nature of the series: Inhibition of HSP90 in human BT474 cells expressing HER2 assessed as HER2 protein degradation at 0.5 to 25 uM after 24 hrs by chemiluminescence assay. The series is classed as cell-based. To be noted: BT-474.
Sequence of Heat shock protein HSP 90-beta (Homo sapiens) (P08238 whole entry): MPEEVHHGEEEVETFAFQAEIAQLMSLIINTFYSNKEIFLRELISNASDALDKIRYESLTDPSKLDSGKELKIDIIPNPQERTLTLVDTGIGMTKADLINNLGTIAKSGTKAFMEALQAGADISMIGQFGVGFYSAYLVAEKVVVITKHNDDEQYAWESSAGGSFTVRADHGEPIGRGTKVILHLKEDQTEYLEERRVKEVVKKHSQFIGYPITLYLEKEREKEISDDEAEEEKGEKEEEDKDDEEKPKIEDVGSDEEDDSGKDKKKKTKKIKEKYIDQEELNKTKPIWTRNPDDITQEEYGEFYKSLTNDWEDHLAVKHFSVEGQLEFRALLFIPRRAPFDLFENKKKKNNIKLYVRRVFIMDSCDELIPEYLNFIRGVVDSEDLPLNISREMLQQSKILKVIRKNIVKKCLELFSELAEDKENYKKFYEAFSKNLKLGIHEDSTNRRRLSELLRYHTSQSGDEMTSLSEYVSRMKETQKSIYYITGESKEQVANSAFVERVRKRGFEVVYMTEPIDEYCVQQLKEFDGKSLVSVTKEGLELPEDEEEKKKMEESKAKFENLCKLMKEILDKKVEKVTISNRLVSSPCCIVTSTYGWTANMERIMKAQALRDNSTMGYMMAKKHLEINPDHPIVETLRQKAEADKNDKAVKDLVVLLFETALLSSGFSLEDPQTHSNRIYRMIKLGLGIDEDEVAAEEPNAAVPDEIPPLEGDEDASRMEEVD
A short description of series [18]: Cytoprotective activity in human Friedreich's ataxia lymphocytes assessed as reduction in DEM-induced oxidative stress at 5 uM preincubated for 16 hrs prior to DEM-stimulation measured after 6 hrs by trypan blue exclusion assay relative to untreated control. The series is classed as functional. Set-up: scale not given: the % may be the effect or the level left. In outline:
as §2

For series [19], the species on record is Homo sapiens. In words: Antioxidant activity in human Friedreich's ataxia lymphocytes assessed as suppression of DEM-induced ROS production at 5 to 10 uM preincubated for 16 hrs prior to DEM-stimulation measured after 80 mins by flow cytometric analysis. The series is classed as functional. In outline:
as §1

Series [20] concerns BT-474. In words: Cytotoxicity against human BT474 cells at 0.05 to 0.25 uM after 48 hrs by WST-1 assay. The series is classed as cell-based. To be noted: bt-474, 48 h.
Series [21] is described as follows: Cytotoxicity against human Friedreich's ataxia lymphocytes at 0.05 to 0.25 uM after 48 hrs by WST-1 assay.

Active and inactive are the calls of the source. The calls are words filed in the database; no cut-off is given here.

For the molecule `COC1=C2CCCCCCCCCCCCCCCNC(=CC1=O)C2=O`, the Activity in [1] is 80%; in series [2] it was “Dose-dependent effect”; in series [3], “Dose-dependent effect”; in series [4] it was “Dose-dependent effect”; in series [5], 69%; in [6] it was 72%. The Activity in series [7] was 36%; in [8] it was “Non-toxic”; in series [10], “Non-toxic”; in series [12], 83%; in series [13] it was “Non-toxic”; in series [14], 83%. In addition, the Activity in series [15] is 29%; in series [16], “Dose-dependent effect”; in series [18] it was 92%. Also, the inhibition entry in series [9] and in series [17] was “inactive” throughout. The result in series [11] was Active.

Take `CCCCCCCCCCCCCC1=C(OC)C(=O)C=C(NCCCCCC)C1=O`: the Activity in series [1] was 56%; in series [4], “Dose-dependent effect”; in [5] it was 50%; in [6], 61%; in [7] it was 20%; in series [12], 66%. Also, the Activity is 70% in series [14], 14% in series [15] and 80% in [18]. In addition, the outcome in series [19] was Active.

On to `COC1=C2C[C@@H](C)C[C@H](OC)[C@H](O)[C@@H](C)/C=C(\C)[C@H](OC(N)=O)[C@@H](OC)/C=C\C=C(/C)C(=O)NC(=CC1=O)C2=O` [GELDANAMYCIN], for which the Activity entry in series [20] and in [21] was “Toxic” each time.

For `CCCCCCCCCCCCCC1=C(O)C(=O)C=C(NCCCCCC)C1=O`, the Activity in series [1] worked out at 43%; in series [5] it was 22%; in [6], 27%; in [7], 18%; in series [12] it was 43%; in series [14], 38%. Also, the Activity is 2% in [15] and 65% in series [18]. The result in series [19] was Active.
